Measurements gathered from unrelated publications.
Target: Ephrin type-A receptor 7 (EPHA7, Homo sapiens, UniProt Q15375)

CO[C@@H](C)c1c(Nc2ccc([C@@H](N(C)C(=O)C3CCS(=O)(=O)CC3)C(F)(F)F)cc2)cnc2cc(Cl)nn12  remaining binding (cell-free assay; competition with immobilised ligand; 1 µM): 87%
Cc1cnc(NC2CCOCC2)nc1-n1cnc(C(=O)NC(CN)c2cc(F)cc(Cl)c2)c1 (stereo not drawn)  remaining activity (enzyme activity; inhibitor; radiometric; 1 µM): 88%
CCCCNc1ncc2c(-c3ccc(F)cc3)nn(C[C@H]3CC[C@H](N)CC3)c2n1  inhibition (target engagement in cells; inhibitor; chemoproteomics; 20 mM): 43.9%
Cc1ccc(Nc2nccc(N(C)c3ccc4c(C)n(C)nc4c3)n2)cc1S(N)(=O)=O  inhibition (enzyme activity; inhibitor; 0.3 µM): 1%
O=C(Nc1cnn(-c2csc(C(=O)NC3COC3)c2)c1)Nc1c(F)cccc1Cl  remaining activity (enzyme activity; inhibitor; 5 µM): 91.2%
CC/C(=N\NC(=O)NCc1cccc(O)c1)c1ccc(O)c(C)c1O  inhibition (enzyme activity; inhibitor; 0.1 µM): -0.5%
CNC(=O)c1cc(Oc2ccc(NC(=O)Nc3ccc(Cl)c(C(F)(F)F)c3)cc2)ccn1  inhibition (enzyme activity; inhibitor; 10 µM): 90%
CC(C)(O)[C@H]1CC[C@H](Nc2ccc3ncc(-c4cccc(C(F)(F)F)c4)n3n2)CC1  remaining activity (enzyme activity; inhibitor; 1 µM): 93.3%
CCN(CC)c1ccc(C2=NNC(=O)CC2C)cc1[N+](=O)[O-] (stereo not drawn)  remaining activity (enzyme activity; inhibitor; 10 µM): 91%
N#CCCc1ccc2c(c1)-c1[nH]c3ccc([N+](=O)[O-])cc3c1CC(=O)N2  remaining signal (cell-free assay; 0.5 µM): 95.3%
CCCOc1ccc([C@H]2[C@H](C(=O)O)[C@@H](c3ccc4c(c3)OCO4)CN2CC(=O)Nc2c(CC)cccc2CC)cc1  remaining binding (cell-free assay; competition with immobilised ligand; 1 µM): 98%
O=C1NC(=O)c2cc(Nc3ccc(F)cc3)c(Nc3ccc(F)cc3)cc21  remaining signal (cell-free assay; 0.5 µM): 84.6%
Cc1cc(NC(=O)c2cccc3cc(-c4cccc5[nH]nc(N)c45)ccc23)ccc1F  activity vs control (enzyme activity; inhibitor; 0.1 µM): 96%
CC(=O)c1c(NS(C)(=O)=O)c2cc(-c3ccc(Cl)cc3)c(-c3ccc(Cl)cc3Cl)nc2n(C)c1=O  remaining binding (cell-free assay; competition with immobilised ligand; 1 µM): 100%
Nc1ncnc2occ(-c3ccc(NC(=O)Nc4cc(C(F)(F)F)ccc4F)cc3)c12  remaining signal (cell-free assay; 20 µM): 0%
CS(=O)(=O)c1cc(C2(NC(=O)c3cncc4c3cnn4-c3ccc(F)cc3)CC2)ccn1  remaining binding (cell-free assay; competition with immobilised ligand; 1 µM): 92%
CC(C)(C)c1nc2c(s1)c1nc(N)ncc1c1ccc(NS(=O)(=O)c3c(F)cccc3F)c(F)c12  remaining activity (enzyme activity; inhibitor; radiometric; 1 µM): 96%
Cn1nc(C(=O)NCc2ccc(C(=O)O)cc2)cc1-c1ccc2[nH]ccc2c1  remaining binding (cell-free assay; competition with immobilised ligand; 0.1 µM): 82%
c1ccc(CNc2nc(N3CCOc4ccccc43)nc3c2CCCC3)cc1  inhibition (target engagement in cells; inhibitor; chemoproteomics; 20 mM): 12%
O=C(NCc1ncc(C(F)(F)F)cc1Cl)c1ccc2c(c1)C1(CCS(=O)(=O)CC1)[C@H](C1CC1)N2S(=O)(=O)c1ccc(F)cc1  remaining binding (cell-free assay; competition with immobilised ligand; 1 µM): 100%
CCN(CC)CCNC(=O)c1c(C)[nH]c(/C=C2\C(=O)Nc3ccc(F)cc32)c1C  inhibition (enzyme activity; inhibitor; 10 µM): 78%
